Activity calls are given as the source filed them. No cut-off for these calls is given here.
Tests used:
[1] = target: T1, GABA-A receptor; anion channel (Rattus norvegicus) (UniProt O09028+P15431+P18506+P18508+P19969+P20236+P23574+P23576+P28471+P28473+P30191+P62813+P63079+P63138+Q91ZM7+Q9ES14); assay: Modulation of GABAA receptor in electrically stimulated Sprague-Dawley rat dentate gyrus hippocampal granule neurons assessed as GABA induced IPSC amplitude at 10 uM at holding potential of -65 mV by whole-cell patch-clamp method; type: protein-complex assay
In short: (§1)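 Rat dentate gyrus granule cells gave evoked IPSCs. Stimulus intensity was set at the start of each recording to give about 30% of maximal amplitude, and bicuculline (20 μM) suppression confirmed GABAAR mediation. IPSCs were recorded before and after perfusion of 10 μM compound, and results are given as percent change from baseline (means ± SEM, n = cells).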

[2] = target: T1, GABA-A receptor; anion channel (Rattus norvegicus); assay: Activation of GABAA receptor in Sprague-Dawley rat dentate gyrus hippocampal granule neurons assessed as holding current at 10 uM by whole-cell patch-clamp method; type: protein-complex assay
In short: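 Rat dentate gyrus granule cells. Holding current was monitored with no electrical stimulation, before and after perfusion of 10 μM compound, to test for direct GABAAR activation.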

[3] = target: T1, GABA-A receptor; anion channel (Rattus norvegicus); assay: Modulation of GABAA receptor in electrically stimulated Sprague-Dawley rat dentate gyrus hippocampal granule neurons assessed as increase in GABA induced IPSC amplitude at 10 uM at holding potential of -65 mV by whole-cell patch-clamp method relative to control; type: protein-complex assay; in short: as §1
[4] = target: T1, GABA-A receptor; anion channel (Rattus norvegicus); assay: Modulation of GABAA receptor in electrically stimulated Sprague-Dawley rat dentate gyrus hippocampal granule neurons assessed as maximal potentiation of GABA induced IPSC amplitude at 100 uM at holding potential of -65 mV by whole-cell patch-clamp method relative to control; type: protein-complex assay
[5] = target: GABA-A receptor; anion channel; assay: Modulation of GABAA receptor in electrically stimulated Sprague-Dawley rat dentate gyrus hippocampal granule neurons assessed as potentiation of GABA induced IPSC amplitude at holding potential of -65 mV by whole-cell patch-clamp method; type: protein-complex assay
[6] = target: T1, GABA-A receptor; anion channel (Rattus norvegicus); assay: Modulation of GABAA receptor in electrically stimulated Sprague-Dawley rat dentate gyrus hippocampal granule neurons assessed as decrease in GABA induced IPSC amplitude at 10 uM at holding potential of -65 mV by whole-cell patch-clamp method relative to control; type: protein-complex assay; in short: as §1
[7] = target: T1, GABA-A receptor; anion channel (Rattus norvegicus); conditions: Sprague-Dawley, 20 uM

SMILES	Activity [1]	Activity [2]	inhibition [6]	also measured
COc1cc(/C=C/C(=O)OCCCCCOC(=O)/C=C/c2ccc(O)c(OC)c2)ccc1O	inactive	inactive		
CCCCCCCCCCCCCCCCCCCCCOC(=O)/C=C/c1ccc(O)c(OC)c1		inactive		Activity [3]: 48.2%; Activity [4]: 74%; EC50 [5]: 7.9 µM
CCCCCCCCCCCCCCCCCCCOC(=O)/C=C/c1ccc(O)c(OC)c1		inactive	36.5%	
CC1=C(C)C(=O)O[C@@H]([C@H](C)[C@H]2CC[C@H]3[C@@H]4[C@@H]5O[C@@H]5[C@@]5(O)CC=CC(=O)[C@]5(C)[C@H]4CC[C@]23C)C1		inactive		Activity [3]: 29.4%
CC1=C(CO)C(=O)O[C@@H]([C@H](C)[C@H]2CC[C@H]3[C@@H]4C=CC5=CC=CC(=O)[C@]5(C)[C@H]4CC[C@]23C)C1	inactive	inactive		
CC1=C(C)C(=O)O[C@@H]([C@@](C)(O)[C@H]2CC[C@H]3[C@@H]4[C@@H]5O[C@@H]5[C@@]5(O)CC=CC(=O)[C@]5(C)[C@H]4CC[C@]23C)C1		inactive	20.8%	
CC1=C(CO)C(=O)O[C@@H]([C@@H](C)[C@H]2CC[C@H]3[C@@H]4C[C@H]5O[C@]56[C@@H](O)C=CC(=O)[C@]6(C)[C@H]4CC[C@]23C)C1	inactive	inactive		
CN1CCc2cc3c(cc2[C@H]1[C@@H]1OC(=O)c2c1ccc1c2OCO1)OCO3				inhibition [7]: Active
CCCCCCCCCCCCCCCCCCOC(=O)/C=C/c1ccc(O)c(OC)c1		inactive	35.8%	
CC1=C(C)C(=O)O[C@@H]([C@](C)(O)[C@H]2CC[C@H]3[C@@H]4C=CC5=CC=CC(=O)[C@]5(C)[C@H]4CC[C@]23C)C1		inactive	28.6%	

From ChEMBL document CHEMBL4373689, “Ferulic Acid Esters and Withanolides: In Search of Withania somnifera GABAA Receptor Modulators” (J Nat Prod, 2019)
